Results as given in ChEMBL document CHEMBL2046278, “Development and evaluation of multifunctional agents for potential treatment of Alzheimer's disease: application to a pyrimidine-2,4-diamine template” (Bioorg Med Chem Lett, 2012).
Calls of active or inactive are those of the source. The rule behind the calls is not given here. Peptide text beside a SMILES is read from it. * marks the point of attachment. Cbz = O=C(OCc1ccccc1)*

Key:
[1] = Inhibition of amyloid beta (1 to 40) fibril formation at 10 uM coincubated with amyloid beta (1 to 40) peptide after 72 hrs by transmission electron microscopic analysis
[2] = Inhibition of self-induced amyloid beta (1 to 40) aggregation at 100 uM after 24 hrs by thioflavin T-based fluorescence analysis
Method in brief: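 Aβ1-40 peptide aggregating on its own, without hAChE, with test compound at 100 μM. Aggregation read by thioflavin T fluorescence and expressed as % inhibition. Reported as the mean of two separate experiments (n = 4), with deviation from the mean under 10% of the mean value.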

Cholinesterase = Cholinesterase (Equus caballus, UniProt P81908); assay: Inhibition of equine BuChE using butyrylthiocholine iodide as substrate after 5 mins by DTNB method
Beta-secretase 1 [3] = target: T1, Beta-secretase 1 (Homo sapiens, UniProt P56817); assay: Inhibition of BACE1
Acetylcholinesterase = Acetylcholinesterase (Homo sapiens, UniProt P22303); assay: Inhibition of human AChE using acetylthiocholine iodide as substrate after 5 mins by DTNB method
[4] = Selectivity ratio of IC50 for human AChE to IC50 for equine BuChE
[5] = Induction of disassembly of preformed amyloid beta (1 to 40) fibrils assessed as disaggregated fibrils at 10 uM after 3 days by transmission electron microscopic analysis
Method in brief: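 Aβ1-40 fibrils were preformed over a three-day pre-fibrillization period. Compound was then incubated with the fibrils at 10 μM, and fibril morphology and disassembly were examined by transmission electron microscopy.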

[6] = Cytotoxicity against human SH-SY5Y cells assessed as cell viability at 40 uM after 24 hrs by MTT assay; format: cell-based; conditions: read-out: Activity
Beta-secretase 1 [7] = target: T1, Beta-secretase 1; assay: Inhibition of BACE1 at 10 uM

Cholinesterase, sequence (P81908 whole entry): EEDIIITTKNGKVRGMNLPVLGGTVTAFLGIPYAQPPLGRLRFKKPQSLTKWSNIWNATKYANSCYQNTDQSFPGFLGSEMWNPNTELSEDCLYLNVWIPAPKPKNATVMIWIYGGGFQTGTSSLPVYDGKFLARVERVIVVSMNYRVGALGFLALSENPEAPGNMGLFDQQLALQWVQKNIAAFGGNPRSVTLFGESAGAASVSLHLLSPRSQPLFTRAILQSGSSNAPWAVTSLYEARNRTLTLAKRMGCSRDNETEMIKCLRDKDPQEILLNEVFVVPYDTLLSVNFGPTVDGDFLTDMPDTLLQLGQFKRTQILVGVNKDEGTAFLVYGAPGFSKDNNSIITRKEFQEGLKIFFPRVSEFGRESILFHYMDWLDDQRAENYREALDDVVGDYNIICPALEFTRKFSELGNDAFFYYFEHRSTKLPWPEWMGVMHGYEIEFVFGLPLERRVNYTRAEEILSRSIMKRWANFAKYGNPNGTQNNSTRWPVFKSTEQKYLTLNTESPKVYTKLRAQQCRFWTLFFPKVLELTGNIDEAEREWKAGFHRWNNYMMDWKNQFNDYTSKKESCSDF
Acetylcholinesterase, sequence (P22303 whole entry): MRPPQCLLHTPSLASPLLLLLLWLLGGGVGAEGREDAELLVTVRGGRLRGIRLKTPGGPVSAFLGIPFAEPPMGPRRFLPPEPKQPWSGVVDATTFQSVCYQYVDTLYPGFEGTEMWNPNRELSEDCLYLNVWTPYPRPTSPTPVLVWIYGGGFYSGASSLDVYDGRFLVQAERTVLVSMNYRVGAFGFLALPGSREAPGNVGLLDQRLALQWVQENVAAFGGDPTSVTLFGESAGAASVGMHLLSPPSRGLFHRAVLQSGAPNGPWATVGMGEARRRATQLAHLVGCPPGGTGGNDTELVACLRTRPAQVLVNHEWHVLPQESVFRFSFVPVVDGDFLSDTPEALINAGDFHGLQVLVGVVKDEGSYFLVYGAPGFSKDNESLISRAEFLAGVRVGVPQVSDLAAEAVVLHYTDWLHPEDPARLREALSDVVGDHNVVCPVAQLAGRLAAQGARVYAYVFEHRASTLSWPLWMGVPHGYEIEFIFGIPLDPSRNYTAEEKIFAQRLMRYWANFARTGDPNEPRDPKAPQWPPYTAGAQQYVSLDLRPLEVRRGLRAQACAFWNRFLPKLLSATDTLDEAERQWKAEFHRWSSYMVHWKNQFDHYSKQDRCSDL
T1 sequence (P56817 whole entry): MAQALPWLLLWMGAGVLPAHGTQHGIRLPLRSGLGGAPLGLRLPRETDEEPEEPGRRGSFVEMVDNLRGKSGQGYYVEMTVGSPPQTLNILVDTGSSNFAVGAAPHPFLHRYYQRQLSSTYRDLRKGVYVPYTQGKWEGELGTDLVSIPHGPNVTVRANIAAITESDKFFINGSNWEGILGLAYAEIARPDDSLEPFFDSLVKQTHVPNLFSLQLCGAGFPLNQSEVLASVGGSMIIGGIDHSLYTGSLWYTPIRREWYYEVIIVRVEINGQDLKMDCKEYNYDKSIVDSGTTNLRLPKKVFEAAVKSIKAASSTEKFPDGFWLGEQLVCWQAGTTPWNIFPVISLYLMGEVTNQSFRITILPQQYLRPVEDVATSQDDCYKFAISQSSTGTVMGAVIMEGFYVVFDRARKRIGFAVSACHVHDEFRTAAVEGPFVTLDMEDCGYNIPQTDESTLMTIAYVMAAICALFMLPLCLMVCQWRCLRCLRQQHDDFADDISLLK

In the case of `COc1ccc2c3c1O[C@H]1C[C@@H](O)C=C[C@@]31CCN(C)C2`, the inhibition [1] is reported as “Active” and the inhibition [2] is reported as 48%.
Work on `COc1ccc(CNc2ccnc(NC3CCN(Cc4ccccc4)CC3)n2)cc1` yielded an IC50 (Cholinesterase) of 4.9 µM, an inhibition [2] of 18.2% and an IC50 (Beta-secretase 1 [3]) of 0.6 µM. It also gave an IC50 (Acetylcholinesterase) of 9.4 µM and a Ratio IC50 [4] of 1.9.
In the case of `Clc1ccc(CNc2ccnc(NC3CCN(Cc4ccccc4)CC3)n2)cc1`, the inhibition [1] is reported as “Active”, the IC50 (Cholinesterase) is reported as 2.8 µM and the inhibition [2] is reported as 42.6%. The inhibition [5] was “Active”, the IC50 (Beta-secretase 1 [3]) was 3.2 µM and the IC50 (Acetylcholinesterase) was 8.8 µM. For the same molecule, the Ratio IC50 [4] was 3.1.
`COc1ccc(CNc2ccnc(NC3CCN(Cc4ccccc4)CC3)n2)cc1OC` gave a viability at 24 h, 40 µM [6] of 81%, an IC50 (Cholinesterase) of 11.4 µM and an inhibition [2] of 17.4%. For the same molecule, the IC50 (Acetylcholinesterase) was 9.9 µM, the Ratio IC50 [4] was 0.9 and the inhibition (Beta-secretase 1 [7]) was 34%.
`c1ccc(CN2CCC(Nc3nccc(NCc4ccc5c(c4)OCO5)n3)CC2)cc1` showed an IC50 (Cholinesterase) of 3.9 µM, an inhibition [2] of 18.6% and an IC50 (Beta-secretase 1 [3]) of 1.4 µM. The IC50 (Acetylcholinesterase) was 12.6 µM and the Ratio IC50 [4] was 3.2.
`Clc1cccc(CNc2ccnc(NC3CCN(Cc4ccccc4)CC3)n2)c1` showed an IC50 (Cholinesterase) of 2.5 µM, an inhibition [2] of 39.9% and an IC50 (Beta-secretase 1 [3]) of 0.6 µM. The IC50 (Acetylcholinesterase) was 7.7 µM and the Ratio IC50 [4] was 3.1.
For `Brc1ccc(CNc2ccnc(NC3CCN(Cc4ccccc4)CC3)n2)cc1`, the inhibition [1] was “Active”, the IC50 (Cholinesterase) was 4.1 µM and the inhibition [2] was 48.4%. For the same molecule, the inhibition [5] was “Active”, the IC50 (Acetylcholinesterase) was 9.9 µM and the Ratio IC50 [4] was 2.4. The inhibition (Beta-secretase 1 [7]) was 33%.
Molecule `Fc1ccc(CNc2ccnc(NC3CCN(Cc4ccccc4)CC3)n2)cc1` has an IC50 (Cholinesterase) of 2.2 µM, an inhibition [2] of 29.8% and an IC50 (Beta-secretase 1 [3]) of 0.7 µM. It also gave an IC50 (Acetylcholinesterase) of 7.7 µM and a Ratio IC50 [4] of 3.5.
Molecule `CC(C)C[C@@H](C=O)NC(=O)[C@H](CC(C)C)NC(=O)[C@@H](NC(=O)OCc1ccccc1)C(C)C` (Cbz-Val-Leu-Leu-aldehyde) has an IC50 (Beta-secretase 1 [3]) of 14 µM.
`Cc1ccc(CNc2ccnc(NC3CCN(Cc4ccccc4)CC3)n2)cc1` gave an IC50 (Cholinesterase) of 2.5 µM, an inhibition [2] of 21.9% and an IC50 (Beta-secretase 1 [3]) of 11.1 µM. For the same molecule, the IC50 (Acetylcholinesterase) was 12.9 µM and the Ratio IC50 [4] was 5.2.
For `Clc1ccccc1CNc1ccnc(NC2CCN(Cc3ccccc3)CC2)n1`, the IC50 (Cholinesterase) was 2.4 µM, the inhibition [2] was 42.2% and the IC50 (Beta-secretase 1 [3]) was 1.7 µM. The IC50 (Acetylcholinesterase) was 7.7 µM and the Ratio IC50 [4] was 3.2.
With `COc1cc(CNc2ccnc(NC3CCN(Cc4ccccc4)CC3)n2)cc(OC)c1OC` the IC50 (Cholinesterase) was 7.7 µM, the inhibition [2] was “inactive” and the IC50 (Beta-secretase 1 [3]) was 8.9 µM. It also gave an IC50 (Acetylcholinesterase) of 10.3 µM and a Ratio IC50 [4] of 1.3.
